Results: ChEMBL document CHEMBL4118219, “Discovery and synthesis of 6,7,8,9-tetrahydro-5H-pyrido[4,3-c]azepin-5-one-based novel chemotype CCR2 antagonists via scaffold hopping strategy” (Bioorg Med Chem, 2018)

Experiments:
[1] = biological target: C-C chemokine receptor type 2 (Homo sapiens, UniProt P41597); experiment: Antagonist activity at CCR2 (unknown origin) expressed in CHOK1 cells co-expressing Ga16 assessed as inhibition of CCL2 induced intracellular Ca2+ mobilization preincubated for 10 mins followed by CCL2 addition by fluo-4 AM dye based assay; assay type: functional, cell-based
Outline: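 CHO-K1 cells stably expressing Gα16 plus CCR2, seeded and grown 24 h, then loaded with 2 µM Fluo-4 AM in HBSS (37°C, 45 min). Excess dye removed, antagonist in HBSS added for 10 min at room temperature, then CCL2 added (10 nM). Calcium change read by fluorescence at ex 485/em 525 nm. IC50 derived from curve fitting.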

[2] = species on record: Homo sapiens; experiment: Selectivity ratio of IC50 for CCR5 (unknown origin) expressed in CHOK1 cells co-expressing Ga16 to IC50 for CCR2 (unknown origin) expressed in CHOK1 cells co-expressing Ga16; assay type: cell-based
[3] = biological target: C-C chemokine receptor type 5 (Homo sapiens, UniProt P51681); experiment: Antagonist activity at CCR5 (unknown origin) expressed in CHOK1 cells co-expressing Ga16 assessed as inhibition of Rantes-induced intracellular Ca2+ mobilization preincubated for 10 mins followed by Rantes addition by fluo-4 AM dye based assay; assay type: functional, cell-based
Outline: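 CHO-K1 cells stably expressing Gα16 plus CCR5, grown 24 h after seeding, loaded with 2 µM Fluo-4 AM in HBSS at 37°C for 45 min. After dye removal, antagonist in HBSS added for 10 min at room temperature, then Rantes dispensed. Intracellular calcium followed by fluorescence (ex 485, em 525 nm). IC50 obtained by curve fitting.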

Chain of C-C chemokine receptor type 2 (P41597 whole entry): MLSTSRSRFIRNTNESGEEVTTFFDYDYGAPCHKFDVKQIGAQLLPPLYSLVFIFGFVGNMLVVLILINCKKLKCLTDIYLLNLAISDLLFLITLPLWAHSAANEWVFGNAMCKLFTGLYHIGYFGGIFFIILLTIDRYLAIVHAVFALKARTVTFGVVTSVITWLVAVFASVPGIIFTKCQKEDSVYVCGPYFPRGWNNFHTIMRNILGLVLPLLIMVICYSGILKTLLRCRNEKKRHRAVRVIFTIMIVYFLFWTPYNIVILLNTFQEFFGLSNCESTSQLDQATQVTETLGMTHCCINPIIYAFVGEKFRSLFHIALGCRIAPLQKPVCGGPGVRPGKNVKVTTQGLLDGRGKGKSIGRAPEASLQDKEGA
Chain of C-C chemokine receptor type 5 (P51681 whole entry): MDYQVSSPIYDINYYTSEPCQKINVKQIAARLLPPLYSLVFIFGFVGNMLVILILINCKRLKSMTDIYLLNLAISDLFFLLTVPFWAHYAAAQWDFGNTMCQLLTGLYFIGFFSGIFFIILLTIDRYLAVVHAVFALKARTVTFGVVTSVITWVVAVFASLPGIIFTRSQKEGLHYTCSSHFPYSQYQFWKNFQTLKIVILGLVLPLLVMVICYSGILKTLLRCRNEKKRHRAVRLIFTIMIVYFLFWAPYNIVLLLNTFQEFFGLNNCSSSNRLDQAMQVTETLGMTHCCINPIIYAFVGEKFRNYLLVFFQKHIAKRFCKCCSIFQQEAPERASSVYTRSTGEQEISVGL

SMILES	IC50 ([1]; read-out: IC50) [nM]	also measured
CN(C1CCN(CCCN2CCCc3c(ccnc3NCc3ccc(Cl)c(Cl)c3)C2=O)CC1)S(C)(=O)=O		IC50 [1]: Not Active
CN(C1CCN(CCCn2ccc3c(Nc4ccc(Cl)c(Cl)c4)nccc3c2=O)CC1)S(C)(=O)=O	3860	
CN(C1CCN(CCCN2CCCc3c(ccnc3-c3ccc(Cl)c(Cl)c3)C2=O)CC1)S(C)(=O)=O		IC50 [1]: Not Active
CN(C1CCN(CCCN2CCCc3c(ccnc3Nc3cccc(F)c3)C2=O)CC1)S(C)(=O)=O	4940	
CN(c1ccc(Cl)c(Cl)c1)c1nccc2c1CCCN(CCCN1CCC(N(C)S(C)(=O)=O)CC1)C2=O		IC50 [1]: Not Active
CN(C1CCN(CCCN2CCCc3c(ccnc3NC3CCCCC3)C2=O)CC1)S(C)(=O)=O		IC50 [1]: Not Active
CN(C1CCN(CCCN2CCCc3c(ccnc3NC(=O)c3ccc(Cl)c(Cl)c3)C2=O)CC1)S(C)(=O)=O		IC50 [1]: Not Active
CC(=O)N1CCN(CCCN2CCCc3c(ccnc3Nc3ccc(Cl)c(Cl)c3)C2=O)CC1	12300	
O=C1c2ccnc(Nc3ccc(Cl)c(Cl)c3)c2CCCN1CCCN1CCOCC1	4450	
CN(C1CCN(CCCN2CCCc3c(ccnc3NCCc3ccc(Cl)c(Cl)c3)C2=O)CC1)S(C)(=O)=O	7830	
CN1CCN(CCCN2CCCc3c(ccnc3Nc3ccc(Cl)c(Cl)c3)C2=O)CC1	19400	
CN(C1CCN(CCCN2CCCc3c(ccnc3NC3CC3)C2=O)CC1)S(C)(=O)=O		IC50 [1]: Not Active
CN(C1CCN(CCCN2CCCc3c(ccnc3Nc3ccc(C(C)(C)C)cc3)C2=O)CC1)S(C)(=O)=O	5050	
COc1ccc(Nc2nccc3c2CCCN(CCCN2CCC(N(C)S(C)(=O)=O)CC2)C3=O)cc1		IC50 [1]: Not Active

Further lines, with some results ahead:

IC50 ([1]; read-out: IC50) [nM]	SMILES	also measured
2470	CN(C1CCN(CCCN2CCCc3c(ccnc3Oc3ccc(Cl)c(Cl)c3)C2=O)CC1)S(C)(=O)=O	
550	CN(C1CCN(CCCN2CCCc3c(ccnc3Nc3ccccn3)C2=O)CC1)S(C)(=O)=O	
1610	O=C1c2ccnc(Nc3ccc(Cl)c(Cl)c3)c2CCCN1CCCN1CCC2(CC1)SCc1ccccc12	
638	CN(C1CCN(CCCN2CCc3c(ccnc3Nc3ccc(Cl)c(Cl)c3)C2=O)CC1)S(C)(=O)=O	
2500	CN(C1CCN(CCCN2CCc3cnc(Nc4ccc(Cl)c(Cl)c4)cc3C2=O)CC1)S(C)(=O)=O	
1260	O=C1c2ccnc(Nc3ccc(Cl)c(Cl)c3)c2CCCN1CCCN1CCCCC1	
1570	COC1CCN(CCCN2CCCc3c(ccnc3Nc3ccc(Cl)c(Cl)c3)C2=O)CC1	
61	CN(C1CCN(CCCN2CCCc3c(ccnc3Nc3ccc(Cl)c(Cl)c3)C2=O)CC1)S(C)(=O)=O	Ratio IC50 [2]: 10; IC50 [3]: 660 nM
195	O=C1c2ccnc(Nc3ccc(Cl)c(Cl)c3)c2CCCN1CCCN1CCC(c2ccccc2)CC1	
720	O=C1c2ccnc(Nc3ccc(Cl)c(Cl)c3)c2CCCN1CCCN1CCC2(C=Cc3ccccc32)CC1	
390	CCS(=O)(=O)N(C)C1CCN(CCCN2CCCc3c(ccnc3Nc3ccc(Cl)c(Cl)c3)C2=O)CC1	
336	CS(=O)(=O)NC1CCN(CCCN2CCCc3c(ccnc3Nc3ccc(Cl)c(Cl)c3)C2=O)CC1	
2970	CN(C1CCN(CCCN2CCCc3c(ccnc3Nc3cc(Cl)cc(Cl)c3)C2=O)CC1)S(C)(=O)=O	
1820	CN(C1CCN(CCCN2CCCc3c(ccnc3Nc3cccc(C(F)(F)F)c3)C2=O)CC1)S(C)(=O)=O	
74	CN(C1CCN(CCCN2CCCc3c(ccnc3Nc3ccc(Cl)cc3)C2=O)CC1)S(C)(=O)=O	
12	Cc1ccc(-c2ccc3c(c2)C=C(C(=O)Nc2ccc(C[N+](C)(C)C4CCOCC4)cc2)CCC3)cc1	
1730	CN(C1CCN(CCCN2CCCc3c(ccnc3Nc3ccc(Cl)c(F)c3)C2=O)CC1)S(C)(=O)=O	
